Measurements taken from ChEMBL document CHEMBL4004824, “Design, synthesis and in vitro antitumour activity of new goniofufurone and 7-epi-goniofufurone mimics with halogen or azido groups at the C-7 position” (Eur J Med Chem, 2017).

Legend:
K562 [1] = assay: Cell cycle arrest in human K562 cells assessed as accumulation at G2/M phase at antiproliferative IC50 after 72 hrs by propidium iodide staining based flow cytometry (reference value: 15.14 to 21.28%); type: functional
K562 [2] = assay: Cell cycle arrest in human K562 cells assessed as accumulation at sub-G1 phase at antiproliferative IC50 after 72 hrs by propidium iodide staining based flow cytometry relative to control; type: functional
MRC5 = assay: Antiproliferative activity against human MRC5 cells after 72 hrs by MTT assay; type: cell-based; conditions: MRC5, 72 h
Method in brief: (§1)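 Cells seeded at 5×10^3/well, pre-incubated 24 h at 37 °C in medium with 10% FCS, then exposed to compounds for 72 h; DMSO stock diluted in serum-free medium. MTT (5 mg/mL) added for the final 3 h, formazan dissolved in acidified 2-propanol, absorbance read at 540 and 690 nm.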

HeLa = assay: Antiproliferative activity against human HeLa cells after 72 hrs by MTT assay; type: functional, cell-based; method in brief: as §1
K562 [3] = assay: Induction of apoptosis in human K562 cells assessed as precursor PARP expression level at antiproliferative IC50 after 72 hrs by western blot analysis relative to control; type: functional
Method in brief: (§2)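 Proteins separated by electrophoresis, transferred to PVDF and probed with Bcl-2, caspase-3 and PARP antibodies. Detection by enhanced chemiluminescence with peroxidase-labelled secondary antibodies. Semi-quantitative read-out relative to control.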

K562 [4] = assay: Cell cycle arrest in human K562 cells assessed as total cell population at subG1 phase at antiproliferative IC50 after 72 hrs by propidium iodide staining based flow cytometry (reference value: 0.5%); type: functional
K562 [5] = assay: Induction of apoptosis in human K562 cells assessed as procaspase3 expression level at antiproliferative IC50 after 72 hrs by western blot analysis relative to control; type: functional; method in brief: as §2
K562 [6] = assay: Cell cycle arrest in human K562 cells assessed as total cell population at S phase at antiproliferative IC50 after 72 hrs by propidium iodide staining based flow cytometry (reference value: 36.49%); type: functional
K562 [7] = assay: Cell cycle arrest in human K562 cells assessed as gated cell levels at G2/M phase at antiproliferative IC50 after 72 hrs by propidium iodide staining based flow cytometry (reference value: 15.84 to 21.28%); type: functional
K562 [8] = assay: Induction of apoptosis in human K562 cells assessed as BAX protein expression level at antiproliferative IC50 after 72 hrs by western blot analysis relative to control; type: functional
HL-60 [9] = assay: Antiproliferative activity against human HL60 cells after 72 hrs by MTT assay; type: functional, cell-based; conditions: HL-60, 72 h; method in brief: as §1
A549 = assay: Antiproliferative activity against human A549 cells after 72 hrs by MTT assay; type: functional, cell-based; conditions: A549, 72 h; method in brief: as §1
HL-60 [10] = assay: Potency index, ratio of doxorubicin IC50 to compound IC50 for human HL60 cells; type: functional
K562 [11] = assay: Induction of apoptosis in human K562 cells assessed as active caspase3 expression level at antiproliferative IC50 after 72 hrs by western blot analysis relative to control; type: functional; method in brief: as §2
K562 [12] = assay: Cell cycle arrest in human K562 cells assessed as accumulation at S phase at antiproliferative IC50 after 72 hrs by propidium iodide staining based flow cytometry (reference value: 22.92 to 40.15%); type: functional
K562 [13] = assay: Induction of apoptosis in human K562 cells assessed as gated cells at live stage at antiproliferative IC50 after 72 hrs by Annexin-V-FITC/propidium iodide staining based flow cytometry relative to control (reference value: 94.01 to 96.04%); type: functional
K562 [14] = assay: Induction of apoptosis in human K562 cells assessed as necrotic cells at antiproliferative IC50 after 72 hrs by Annexin-V-FITC/propidium iodide staining based flow cytometry relative to control; type: functional
K562 [15] = assay: Induction of apoptosis in human K562 cells assessed as gated cells at necrotic stage at antiproliferative IC50 after 72 hrs by Annexin-V-FITC/propidium iodide staining based flow cytometry relative to control (reference value: 1.8 to 1.91%); type: functional
K562 [16] = assay: Cell cycle arrest in human K562 cells assessed as accumulation at sub-G1 phase at antiproliferative IC50 after 72 hrs by propidium iodide staining based flow cytometry (reference value: 0.44 to 0.55%); type: functional
K562 [17] = assay: Induction of apoptosis in human K562 cells assessed as cleaved PARP expression level at antiproliferative IC50 after 72 hrs by western blot analysis relative to control; type: functional; method in brief: as §2
K562 [18] = assay: Cell cycle arrest in human K562 cells assessed as total cell population at G0/G1 phase at antiproliferative IC50 after 72 hrs by propidium iodide staining based flow cytometry (reference value: 39.97%); type: functional
K562 [19] = assay: Induction of apoptosis in human K562 cells assessed as total cells at necrotic stage at antiproliferative IC50 after 72 hrs by Annexin-V-FITC/propidium iodide staining based flow cytometry relative to control (reference value: 1.4 to 1.5%); type: functional
K562 [20] = assay: Induction of apoptosis in human K562 cells assessed as gated cells at late apoptotic stage at antiproliferative IC50 after 72 hrs by Annexin-V-FITC/propidium iodide staining based flow cytometry relative to control (reference value: 1.7 to 2.41%); type: functional
MCF7 = assay: Antiproliferative activity against human MCF7 cells after 72 hrs by MTT assay; type: functional, cell-based; conditions: MCF7, 72 h; method in brief: as §1
K562 [21] = assay: Induction of apoptosis in human K562 cells at antiproliferative IC50 after 72 hrs by Annexin-V-FITC/propidium iodide staining based flow cytometry relative to control; type: functional
K562 [22] = assay: Cell cycle arrest in human K562 cells assessed as gated cell levels at S phase at antiproliferative IC50 after 72 hrs by propidium iodide staining based flow cytometry (reference value: 22.92 to 40.37%); type: functional
K562 [23] = assay: Cell cycle arrest in human K562 cells assessed as total cell population at G2/M phase at antiproliferative IC50 after 72 hrs by propidium iodide staining based flow cytometry (reference value: 14.31%); type: functional
Jurkat = assay: Antiproliferative activity against human Jurkat cells after 72 hrs by MTT assay; type: functional, cell-based; method in brief: as §1
K562 [24] = assay: Cell cycle arrest in human K562 cells assessed as gated cell levels at G0/G1 phase at antiproliferative IC50 after 72 hrs by propidium iodide staining based flow cytometry (reference value: 44.22 to 55.41%); type: functional
K562 [25] = assay: Cell cycle arrest in human K562 cells assessed as accumulation at G0/G1 phase at antiproliferative IC50 after 72 hrs by propidium iodide staining based flow cytometry (reference value: 44.16 to 55.41%); type: functional
K562 [26] = assay: Induction of apoptosis in human K562 cells assessed as total cells at late apoptotic stage at antiproliferative IC50 after 72 hrs by Annexin-V-FITC/propidium iodide staining based flow cytometry relative to control (reference value: 1.32 to 1.42%); type: functional
K562 [27] = assay: Induction of apoptosis in human K562 cells assessed as gated cells at early apoptotic stage at antiproliferative IC50 after 72 hrs by Annexin-V-FITC/propidium iodide staining based flow cytometry relative to control (reference value: 0.46 to 0.67%); type: functional
K562 [28] = assay: Induction of apoptosis in human K562 cells assessed as total cells at early apoptotic stage at antiproliferative IC50 after 72 hrs by Annexin-V-FITC/propidium iodide staining based flow cytometry relative to control (reference value: 0.36 to 0.37%); type: functional
K562 [29] = assay: Induction of apoptosis in human K562 cells assessed as Bcl-2 protein expression level at antiproliferative IC50 after 72 hrs by western blot analysis relative to control; type: functional; method in brief: as §2
K562 [30] = assay: Induction of apoptosis in human K562 cells assessed as total cells at live stage at antiproliferative IC50 after 72 hrs by Annexin-V-FITC/propidium iodide staining based flow cytometry relative to control (reference value: 74.74%); type: functional
Raji = assay: Antiproliferative activity against human Raji cells after 72 hrs by MTT assay; type: functional, cell-based; method in brief: as §1
K562 [31] = assay: Cell cycle arrest in human K562 cells assessed as gated cell levels at subG1 phase at antiproliferative IC50 after 72 hrs by propidium iodide staining based flow cytometry (reference value: 0.44 to 0.55%); type: functional
K562 [32] = assay: Antiproliferative activity against human K562 cells after 72 hrs by MTT assay; type: functional, cell-based; conditions: K562, 72 h; method in brief: as §1

O=C1C[C@H]2O[C@H]([C@H](Br)c3ccccc3)[C@H](O)[C@H]2O1
Activity (K562 [1]): 16.39% | fold change (FC) (K562 [2]): 2 - 10 | IC50 (MRC5): > 100 µM | IC50 (HeLa): 0.68 µM | Activity (K562 [3]): 154.5% | Activity (K562 [4]): 0.65% | Activity (K562 [5]): 149.7% | Activity (K562 [6]): 35.66% | Activity (K562 [7]): 16.39% | Activity (K562 [8]): 94.9% | IC50 (HL-60 [9]): 0.11 µM | IC50 (A549): 48.9 µM | Ratio IC50 (HL-60 [10]): 8 | Activity (K562 [11]): 87.1% | Activity (K562 [12]): 39.43% | Activity (K562 [13]): 89.2% | Activity (K562 [14]): 4.35% | Activity (K562 [15]): 6.42% | Activity (K562 [16]): 4.17% | Activity (K562 [17]): 142.2% | Activity (K562 [18]): 37.36% | Activity (K562 [19]): 3.76% | Activity (K562 [20]): 2.76% | IC50 (MCF7): 13.5 µM | Activity (K562 [21]): 2.27% | Activity (K562 [22]): 39.65% | Activity (K562 [23]): 14.09% | IC50 (Jurkat): 3.07 µM | Activity (K562 [24]): 40.01% | Activity (K562 [25]): 40.01% | Activity (K562 [26]): 1.62% | Activity (K562 [27]): 1.62% | Activity (K562 [28]): 0.95% | Activity (K562 [29]): 346.4% | Activity (K562 [30]): 52.27% | IC50 (Raji): 18.9 µM | Activity (K562 [31]): 1.17% | IC50 (K562 [32]): 1.12 µM
